The target in experiment [1] is T1, PIM1 (Homo sapiens, UniProt P11309). Put plainly: Radioactive [γ-33P]ATP kinase activity assay, PIM1. The settings on record: read-out: IC50 PIM1; 100 μM ATP. The format is biochemical. In a few lines: (§1)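 Commercial human kinase and substrate were used, except the PAK1 kinase domain (residues 249–545), which was expressed and purified in-house. Serial inhibitor concentrations were preincubated 15 min with kinase and substrate in 20 mM MOPS pH 7.0, 30 mM MgCl₂, 0.8 μg/μL BSA and 5% DMSO. The reaction was started with ATP (final 100 μM) plus [γ-³³P]ATP. Reactions were spotted on P81 paper, washed and scintillation-counted. IC50 was the concentration giving background-corrected CPM at 50% of control.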
T1 sequence (P11309 whole entry, the tested form may be a part): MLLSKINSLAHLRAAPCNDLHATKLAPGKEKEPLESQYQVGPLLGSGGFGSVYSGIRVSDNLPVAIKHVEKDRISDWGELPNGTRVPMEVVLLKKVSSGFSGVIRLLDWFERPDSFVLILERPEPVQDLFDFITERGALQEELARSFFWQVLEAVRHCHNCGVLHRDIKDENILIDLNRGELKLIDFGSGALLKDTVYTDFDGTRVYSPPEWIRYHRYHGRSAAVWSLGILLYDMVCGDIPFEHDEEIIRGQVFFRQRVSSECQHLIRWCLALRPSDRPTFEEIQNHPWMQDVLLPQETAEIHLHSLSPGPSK

In another experiment the target is CLK2 (Homo sapiens, UniProt P49760). Put plainly: Millipore KinaseProfiler single-concentration screen, CLK2. Format: biochemical. The settings on record: compound 10 nM, 10 μM ATP. A digest of the protocol:
(§2)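 Single-concentration screen on a commercial panel of human wild-type kinases. Test compound was at 10 nM with 10 μM ATP. Only kinases whose assay concentration was at or below the inhibitor concentration were included, giving 102 kinases. Percentage kinase activity was measured in duplicate and averaged.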

The target in experiment [2] is PAK1 kinase domain (residues 249 to 545) (Homo sapiens, UniProt Q13153). Put plainly: Radioactive [γ-33P]ATP kinase activity assay, PAK1. Format: biochemical. The settings on record: read-out: IC50 PAK1; 100 μM ATP. In a few lines: as §1
Sequence of PAK1 kinase domain (residues 249 to 545) (Q13153 249-545): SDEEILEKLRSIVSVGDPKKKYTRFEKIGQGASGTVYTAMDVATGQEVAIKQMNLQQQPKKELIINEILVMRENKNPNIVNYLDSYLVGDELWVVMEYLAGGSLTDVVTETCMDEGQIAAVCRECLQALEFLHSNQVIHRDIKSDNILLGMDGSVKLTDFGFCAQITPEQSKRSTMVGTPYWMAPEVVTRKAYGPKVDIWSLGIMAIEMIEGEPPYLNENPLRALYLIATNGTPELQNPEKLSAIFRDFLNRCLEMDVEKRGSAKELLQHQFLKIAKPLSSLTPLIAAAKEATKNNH
For another experiment, the target named is FLT4 (Homo sapiens, UniProt P35916). Put plainly: Radioactive [γ-33P]ATP kinase activity assay, FLT4. The settings on record: read-out: IC50 FLT4; 100 μM ATP. The format is biochemical. In a few lines: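 Radiometric assay with commercial human FLT4 and substrate. Serial inhibitor concentrations were preincubated 45 min with kinase and substrate in 20 mM MOPS pH 7.0, 30 mM MgCl₂, 0.8 μg/μL BSA and 5% DMSO. The reaction was started with ATP (final 100 μM) containing [γ-³³P]ATP. Reactions were stopped on P81 paper, washed and scintillation-counted. IC50 was the concentration giving 50% of control CPM after background correction.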
Sequence of FLT4 (P35916 25-1363): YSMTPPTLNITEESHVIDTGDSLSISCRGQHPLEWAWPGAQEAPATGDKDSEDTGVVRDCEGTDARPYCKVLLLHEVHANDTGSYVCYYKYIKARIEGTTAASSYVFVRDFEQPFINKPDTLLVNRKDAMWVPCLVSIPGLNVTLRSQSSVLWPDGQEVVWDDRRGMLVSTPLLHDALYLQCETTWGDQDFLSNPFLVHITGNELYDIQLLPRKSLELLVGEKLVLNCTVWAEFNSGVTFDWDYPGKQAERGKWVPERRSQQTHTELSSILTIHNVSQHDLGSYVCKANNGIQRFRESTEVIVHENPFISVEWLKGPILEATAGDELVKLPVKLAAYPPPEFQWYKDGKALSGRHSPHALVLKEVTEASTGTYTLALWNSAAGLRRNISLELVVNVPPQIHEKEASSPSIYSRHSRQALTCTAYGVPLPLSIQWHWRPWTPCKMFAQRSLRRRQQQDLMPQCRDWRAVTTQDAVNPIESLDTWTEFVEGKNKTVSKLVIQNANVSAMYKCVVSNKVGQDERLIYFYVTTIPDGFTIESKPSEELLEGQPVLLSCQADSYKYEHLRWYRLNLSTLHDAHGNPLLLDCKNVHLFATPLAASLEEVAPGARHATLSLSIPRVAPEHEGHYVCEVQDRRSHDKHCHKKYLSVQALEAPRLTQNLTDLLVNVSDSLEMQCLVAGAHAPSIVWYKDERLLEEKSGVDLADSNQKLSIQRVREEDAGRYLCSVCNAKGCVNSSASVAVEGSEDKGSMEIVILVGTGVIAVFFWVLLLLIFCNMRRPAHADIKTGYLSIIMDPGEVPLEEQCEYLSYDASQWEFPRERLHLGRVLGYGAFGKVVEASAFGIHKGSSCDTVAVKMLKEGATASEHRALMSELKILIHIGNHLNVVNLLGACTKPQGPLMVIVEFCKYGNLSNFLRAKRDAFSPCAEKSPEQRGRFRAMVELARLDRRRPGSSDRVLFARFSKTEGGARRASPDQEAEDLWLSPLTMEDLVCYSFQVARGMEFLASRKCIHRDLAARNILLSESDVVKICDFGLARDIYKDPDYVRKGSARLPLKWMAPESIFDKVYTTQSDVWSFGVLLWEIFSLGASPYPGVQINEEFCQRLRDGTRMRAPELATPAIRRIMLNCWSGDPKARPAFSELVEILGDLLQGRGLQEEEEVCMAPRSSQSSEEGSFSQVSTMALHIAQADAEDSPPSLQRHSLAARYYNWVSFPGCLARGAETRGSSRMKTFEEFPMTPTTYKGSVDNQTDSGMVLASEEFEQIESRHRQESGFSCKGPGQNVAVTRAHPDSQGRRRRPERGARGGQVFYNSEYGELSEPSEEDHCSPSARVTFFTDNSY

The test system of experiment [3] is panels of human wild type protein kinases. Put plainly: Millipore KinaseProfiler selectivity profile over whole panel. Format: biochemical. Particulars: compound 10 nM, 10 μM ATP, panel of 102 kinases. In a few lines: as §2
The target of experiment [4] is T2, GSK3β (Homo sapiens, UniProt P49841). Put plainly: Millipore KinaseProfiler single-concentration screen, GSK3β. Format: biochemical. The settings on record: compound 10 nM, 10 μM ATP. In a few lines: as §2
T2 sequence (P49841 whole entry): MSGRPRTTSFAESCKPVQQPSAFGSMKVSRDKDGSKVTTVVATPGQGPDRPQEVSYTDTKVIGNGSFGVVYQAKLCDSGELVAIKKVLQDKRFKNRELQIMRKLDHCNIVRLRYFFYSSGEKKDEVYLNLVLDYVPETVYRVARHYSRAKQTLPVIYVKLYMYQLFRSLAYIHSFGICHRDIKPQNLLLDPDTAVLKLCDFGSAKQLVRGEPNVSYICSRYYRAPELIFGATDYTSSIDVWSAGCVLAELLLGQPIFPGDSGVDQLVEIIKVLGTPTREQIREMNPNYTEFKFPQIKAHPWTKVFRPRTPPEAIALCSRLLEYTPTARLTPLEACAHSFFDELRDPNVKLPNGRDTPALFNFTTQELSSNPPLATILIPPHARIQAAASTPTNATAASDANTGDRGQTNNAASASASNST
In experiment [5] the target is T1, PIM1. Put plainly: Millipore KinaseProfiler single-concentration screen, PIM1. The format is biochemical. The settings on record: compound 10 nM, 10 μM ATP. A digest of the protocol: as §2
In the next experiment the target is DAPK1 (Homo sapiens, UniProt P53355). Put plainly: Radioactive [γ-33P]ATP kinase activity assay, DAPK1. Format: biochemical. Particulars: read-out: IC50 DAPK1; 100 μM ATP. A digest of the protocol: as §1
Sequence of DAPK1 (P53355 whole entry): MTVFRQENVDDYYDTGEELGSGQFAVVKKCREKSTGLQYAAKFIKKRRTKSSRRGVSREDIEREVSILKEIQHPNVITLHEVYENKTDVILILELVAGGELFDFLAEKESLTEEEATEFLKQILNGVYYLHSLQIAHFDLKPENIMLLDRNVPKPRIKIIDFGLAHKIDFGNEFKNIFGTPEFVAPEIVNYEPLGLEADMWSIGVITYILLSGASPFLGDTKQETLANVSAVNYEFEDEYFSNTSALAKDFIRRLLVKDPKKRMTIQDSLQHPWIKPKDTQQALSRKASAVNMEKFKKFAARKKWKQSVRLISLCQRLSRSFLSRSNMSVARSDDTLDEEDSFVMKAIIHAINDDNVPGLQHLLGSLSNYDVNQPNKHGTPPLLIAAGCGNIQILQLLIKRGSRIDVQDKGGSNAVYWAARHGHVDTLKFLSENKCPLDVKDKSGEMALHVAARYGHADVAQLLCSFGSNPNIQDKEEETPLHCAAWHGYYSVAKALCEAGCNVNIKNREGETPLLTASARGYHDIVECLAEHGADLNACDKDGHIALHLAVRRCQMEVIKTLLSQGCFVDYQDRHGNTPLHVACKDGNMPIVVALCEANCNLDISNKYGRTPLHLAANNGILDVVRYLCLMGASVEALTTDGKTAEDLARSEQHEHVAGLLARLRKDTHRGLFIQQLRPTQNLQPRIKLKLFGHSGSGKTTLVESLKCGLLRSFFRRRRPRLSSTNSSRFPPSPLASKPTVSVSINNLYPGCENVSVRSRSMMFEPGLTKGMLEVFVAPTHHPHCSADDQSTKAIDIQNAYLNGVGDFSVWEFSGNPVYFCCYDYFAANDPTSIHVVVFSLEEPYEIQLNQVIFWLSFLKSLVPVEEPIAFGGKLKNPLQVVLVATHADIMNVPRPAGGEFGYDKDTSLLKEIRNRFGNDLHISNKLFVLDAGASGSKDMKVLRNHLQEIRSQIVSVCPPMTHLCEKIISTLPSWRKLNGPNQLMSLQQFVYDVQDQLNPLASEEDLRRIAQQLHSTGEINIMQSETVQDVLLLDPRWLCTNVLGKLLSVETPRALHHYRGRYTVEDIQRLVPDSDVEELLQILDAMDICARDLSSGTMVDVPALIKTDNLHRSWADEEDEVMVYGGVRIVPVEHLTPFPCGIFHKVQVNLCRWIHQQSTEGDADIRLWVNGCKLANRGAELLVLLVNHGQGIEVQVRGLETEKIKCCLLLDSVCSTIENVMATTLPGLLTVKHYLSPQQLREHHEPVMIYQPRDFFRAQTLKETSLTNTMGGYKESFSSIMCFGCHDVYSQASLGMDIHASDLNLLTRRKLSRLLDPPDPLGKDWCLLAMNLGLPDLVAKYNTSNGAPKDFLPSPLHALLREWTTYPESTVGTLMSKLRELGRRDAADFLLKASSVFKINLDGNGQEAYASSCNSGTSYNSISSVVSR
The next experiment deals with MLCK. Put plainly: Radioactive [γ-33P]ATP kinase activity assay, MLCK. Format: biochemical, human. The settings on record: read-out: IC50 MLCK; 100 μM ATP. In a few lines:
as §1

For experiment [6], the target named is T3, GSK3α (Homo sapiens, UniProt P49840). Put plainly: Radioactive [γ-33P]ATP kinase activity assay, GSK3α. The format is biochemical. In a few lines: as §1
T3 sequence (P49840 whole entry): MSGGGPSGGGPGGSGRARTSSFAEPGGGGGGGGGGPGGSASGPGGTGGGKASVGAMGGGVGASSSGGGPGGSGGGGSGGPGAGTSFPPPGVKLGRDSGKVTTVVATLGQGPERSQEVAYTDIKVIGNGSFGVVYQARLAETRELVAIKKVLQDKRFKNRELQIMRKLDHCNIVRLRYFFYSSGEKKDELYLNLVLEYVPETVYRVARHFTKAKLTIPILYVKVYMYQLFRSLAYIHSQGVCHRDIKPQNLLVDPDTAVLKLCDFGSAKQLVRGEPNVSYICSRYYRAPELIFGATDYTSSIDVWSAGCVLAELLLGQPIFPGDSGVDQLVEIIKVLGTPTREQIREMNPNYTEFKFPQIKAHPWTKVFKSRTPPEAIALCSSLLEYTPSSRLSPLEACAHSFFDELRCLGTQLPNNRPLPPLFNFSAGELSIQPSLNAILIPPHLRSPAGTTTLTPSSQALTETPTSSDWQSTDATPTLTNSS
Experiment [7] addresses T3, GSK3α. Put plainly: Millipore KinaseProfiler single-concentration screen, GSK3α. The format is biochemical. Particulars: compound 10 nM, 10 μM ATP. A digest of the protocol: as §2
The target in experiment [8] is T2, GSK3β. Put plainly: Radioactive [γ-33P]ATP kinase activity assay, GSK3β. Format: biochemical. The settings on record: read-out: IC50 GSK3β; 100 μM ATP. A digest of the protocol: as §1

As usually defined, the IC50 is the midpoint of a concentration-inhibition curve.

Sequence of CLK2 (P49760 whole entry): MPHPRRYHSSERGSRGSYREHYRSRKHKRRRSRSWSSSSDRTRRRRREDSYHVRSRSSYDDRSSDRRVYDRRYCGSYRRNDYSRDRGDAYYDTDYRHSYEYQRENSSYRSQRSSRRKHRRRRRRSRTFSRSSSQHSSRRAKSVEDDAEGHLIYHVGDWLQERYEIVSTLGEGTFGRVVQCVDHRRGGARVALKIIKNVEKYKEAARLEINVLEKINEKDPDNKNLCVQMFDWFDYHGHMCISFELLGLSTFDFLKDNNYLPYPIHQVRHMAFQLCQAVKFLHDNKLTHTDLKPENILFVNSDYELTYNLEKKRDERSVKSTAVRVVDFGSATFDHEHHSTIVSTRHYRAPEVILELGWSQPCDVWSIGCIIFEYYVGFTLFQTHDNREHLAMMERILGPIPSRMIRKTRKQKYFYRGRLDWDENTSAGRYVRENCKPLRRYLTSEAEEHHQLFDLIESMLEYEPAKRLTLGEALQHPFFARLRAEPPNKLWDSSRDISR

As to `Nc1cnc2c(c1)c1c(c3c4ccccc4[n-]c23)C(=O)NC1=O.[C-]#[O+].[Cl][Ru+3].[NH-]Cc1ccccn1` [Λ-OS1], the IC50 is 14 nM on PIM1 [1]; above 100000 nM in experiment [2]; 1180 nM at FLT4; 22800 nM on DAPK1; 22 nM at MLCK; 0.9 nM on GSK3α [6] (read-out: IC50 GSK3α, 100 μM ATP). Moreover, the IC50 on GSK3β [8] came to 6 nM. For the same molecule, the “residual activity CLK2” value at CLK2 turned out to be 33%. The “number of kinases out of 102 with activity higher than 75%” value in experiment [3] is reported as 98. Moreover, the “residual activity GSK3β” value on GSK3β [4] is 58%. The “residual activity PIM1” value on PIM1 [5] turned out to be 13%. Also, the “IC50 value ratio of GSK3α/PAK1” value on GSK3α [6] (100 μM ATP) is below 0.000009. On GSK3α [6] (IC50 ratio, 100 μM ATP), the “selectivity for the α- over β-isoform of GSK3” value is “ca. 7 fold”. The “lower IC50 value compared to respective pyridocarbazole ligand, GSK3α” value at GSK3α [6] (metal complex vs free ligand) came to 8890 fold. The “residual activity GSK3α” value at GSK3α [7] turned out to be 6%.

(Values after article PMC3076536 (Journal of the American Chemical Society, 2011).)
